How the values were obtained:
Assay type in all cases: cell-based
[1] = molecular target: Sodium-dependent serotonin transporter (Homo sapiens, UniProt P31645); experiment: In vitro displacement of [3H]paroxetine from human serotonin transporter expressed in HEK293 cells
[2] = molecular target: Sodium-dependent noradrenaline transporter (Homo sapiens, UniProt P23975); experiment: In vitro displacement of [3H]nisoxetine from human norepinephrine transporter expressed in HEK293 cells
Procedure, shortened: (§1)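 Competitive binding using cloned human transporters expressed in HEK-293 cells. NET was labelled with [³H]nisoxetine and DAT with [³H]GBR12935, following a previously published procedure.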

[3] = molecular target: Sodium-dependent dopamine transporter (Homo sapiens, UniProt Q01959); experiment: In vitro displacement of [3H]GBR-12935 from human dopamine transporter expressed in HEK293 cells; procedure, shortened: as §1
Sodium-dependent dopamine transporter, sequence (Q01959 whole entry): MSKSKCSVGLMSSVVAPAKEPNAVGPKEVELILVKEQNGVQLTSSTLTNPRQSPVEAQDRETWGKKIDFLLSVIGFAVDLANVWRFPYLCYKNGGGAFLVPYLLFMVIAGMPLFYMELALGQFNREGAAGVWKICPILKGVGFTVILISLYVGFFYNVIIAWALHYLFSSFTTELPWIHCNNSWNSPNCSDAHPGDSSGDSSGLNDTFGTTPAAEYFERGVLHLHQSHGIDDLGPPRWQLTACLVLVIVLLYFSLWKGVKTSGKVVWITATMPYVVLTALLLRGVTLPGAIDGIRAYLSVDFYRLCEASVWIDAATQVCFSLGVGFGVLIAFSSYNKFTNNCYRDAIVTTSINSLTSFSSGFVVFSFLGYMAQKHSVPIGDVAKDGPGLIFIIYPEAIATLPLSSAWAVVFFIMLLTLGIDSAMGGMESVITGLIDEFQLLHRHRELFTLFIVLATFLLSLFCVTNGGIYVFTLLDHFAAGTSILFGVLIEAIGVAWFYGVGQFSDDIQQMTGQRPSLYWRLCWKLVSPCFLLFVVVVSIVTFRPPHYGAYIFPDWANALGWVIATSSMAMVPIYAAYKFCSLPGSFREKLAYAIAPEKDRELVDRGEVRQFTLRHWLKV

Sodium-dependent noradrenaline transporter, sequence (P23975 whole entry): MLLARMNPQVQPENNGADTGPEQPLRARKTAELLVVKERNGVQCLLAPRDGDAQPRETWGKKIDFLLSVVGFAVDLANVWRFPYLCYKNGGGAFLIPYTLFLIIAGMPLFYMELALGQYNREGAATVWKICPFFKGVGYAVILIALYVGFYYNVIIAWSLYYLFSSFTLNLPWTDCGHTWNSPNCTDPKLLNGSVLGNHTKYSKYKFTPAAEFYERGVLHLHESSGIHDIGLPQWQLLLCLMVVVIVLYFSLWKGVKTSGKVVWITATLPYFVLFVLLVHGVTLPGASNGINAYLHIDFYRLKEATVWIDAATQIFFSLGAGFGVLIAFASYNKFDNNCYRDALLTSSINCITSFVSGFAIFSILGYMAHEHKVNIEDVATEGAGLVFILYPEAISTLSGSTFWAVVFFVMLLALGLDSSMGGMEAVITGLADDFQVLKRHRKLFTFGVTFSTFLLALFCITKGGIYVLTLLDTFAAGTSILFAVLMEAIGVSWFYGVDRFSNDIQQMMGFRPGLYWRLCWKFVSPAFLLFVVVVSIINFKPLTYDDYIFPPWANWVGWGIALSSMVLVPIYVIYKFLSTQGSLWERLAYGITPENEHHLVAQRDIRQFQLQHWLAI
Sodium-dependent serotonin transporter, sequence (P31645 whole entry): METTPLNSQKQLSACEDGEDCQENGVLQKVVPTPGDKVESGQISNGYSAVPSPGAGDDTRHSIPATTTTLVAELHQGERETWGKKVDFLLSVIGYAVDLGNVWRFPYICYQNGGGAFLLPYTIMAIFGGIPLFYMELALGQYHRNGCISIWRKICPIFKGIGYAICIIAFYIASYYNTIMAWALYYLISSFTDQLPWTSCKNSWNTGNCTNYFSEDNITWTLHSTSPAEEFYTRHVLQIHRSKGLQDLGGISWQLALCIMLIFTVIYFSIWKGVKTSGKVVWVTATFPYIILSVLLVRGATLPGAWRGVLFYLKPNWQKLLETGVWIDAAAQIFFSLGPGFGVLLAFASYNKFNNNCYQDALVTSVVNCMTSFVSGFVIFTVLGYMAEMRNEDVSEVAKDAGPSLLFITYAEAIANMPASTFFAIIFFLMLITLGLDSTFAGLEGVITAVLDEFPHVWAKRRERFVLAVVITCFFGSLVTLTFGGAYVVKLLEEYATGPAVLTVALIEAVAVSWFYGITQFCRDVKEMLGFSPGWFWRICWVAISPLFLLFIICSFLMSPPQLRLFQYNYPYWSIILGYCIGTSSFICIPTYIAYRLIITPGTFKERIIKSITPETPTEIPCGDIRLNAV

Ki [1]: 0.03 µM | Ki [2]: 4.44 µM | Ki [3]: 5.3 µM
Compound: Cc1ccc(Sc2ccccc2CN)c(N)c1

From ChEMBL document CHEMBL1145212, “Fluorinated diaryl sulfides as serotonin transporter ligands: synthesis, structure-activity relationship study, and in vivo evaluation of fluorine-18-labeled compounds as PET imaging agents” (J Med Chem, 2005)
